Active and inactive are the calls of the source. The calls are words filed in the database; no cut-off is given here.
Tests used:
MDA-MB-231 = experiment: Cytotoxicity against human MDA-MB-231 cells assessed as cell viability after 24 hrs by MTT assay; type: functional, cell-based; details: MDA-MB-231, 24 h
Outline: (§1)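 Cells grown to about 50−70% confluence at 37 °C, 5% CO2, then exposed to compounds 24 h (DMSO vehicle control, cisplatin positive control). MTT (5 mg/mL stock) added for 4 h, formazan dissolved in DMSO, absorbance read at 570 nm. IC50 derived from percent viability; at least three independent experiments, mean ± SD.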

LNCaP = experiment: Cytotoxicity against human LNCAP cells assessed as cell viability after 24 hrs by MTT assay; type: functional, cell-based; outline: as §1
NCI-H1299 = experiment: Cytotoxicity against human NCI-H1299 cells assessed as cell viability after 24 hrs by MTT assay; type: functional, cell-based; details: NCI-H1299, 24 h; outline: as §1
[1] = Cytotoxicity against human Saos2 cells assessed as cell viability after 24 hrs by MTT assay; type: functional, cell-based; details: SAOS-2, 24 h; outline: as §1
[2] = Cytotoxicity against human T24 cells assessed as cell viability after 24 hrs by MTT assay; type: functional, cell-based; details: T-24, 24 h; outline: as §1
[3] = Cytotoxicity against human PC3 cells assessed as cell viability after 24 hrs by MTT assay; type: functional, cell-based; details: PC-3, 24 h; outline: as §1
[4] = Cytotoxicity against human SKOV3 cells assessed as cell viability after 24 hrs by MTT assay; type: functional, cell-based; details: SK-OV-3, 24 h; outline: as §1
LoVo = experiment: Cytotoxicity against human LoVo cells assessed as cell viability after 24 hrs by MTT assay; type: functional, cell-based; outline: as §1
PC-3 [5] = experiment: Reduction in glutathione level in human PC3 cells at 5 uM preincubated for 4 hrs followed by fluorescence probe addition measured after 1 hr by 3-azido-7-(diethylamino)-2H-chromen-2-one fluorescence probe-based confocal microscopic analysis; type: functional, cell-based
Outline: (§2)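 PC3 cells on glass coverslips treated with compound for 4 h (5 μM NEM as thiol-scavenger control), fixed in cold methanol/acetone (1:1) for 5 min. Stained with 30 μM azidocoumarin probe, which fluoresces on reaction with thiols, for 1 h at room temperature in the dark. Mean cellular fluorescence quantified by confocal microscopy; mean ± SD.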

K562 = experiment: Cytotoxicity against human K562 cells assessed as cell viability after 24 hrs by MTT assay; type: functional, cell-based; details: K562, 24 h; outline: as §1
[6] = Cytotoxicity against human RWPE1 cells assessed as cell viability after 24 hrs by MTT assay; type: cell-based; details: RWPE-1, 24 h; outline: as §1
[7] = Cytotoxicity against human A172 cells assessed as cell viability after 24 hrs by MTT assay; type: functional, cell-based; details: A 172, 24 h; outline: as §1
[8] = Cytotoxicity against human HL60 cells assessed as cell viability after 24 hrs by MTT assay; type: functional, cell-based; details: HL-60, 24 h; outline: as §1
DU-145 = experiment: Cytotoxicity against human DU145 cells assessed as cell viability after 24 hrs by MTT assay; type: functional, cell-based; details: DU-145, 24 h; outline: as §1
[9] = Cytotoxicity against human SH-SY5Y cells assessed as cell viability after 24 hrs by MTT assay; type: functional, cell-based; outline: as §1
PC-3 [10] = experiment: Induction of reactive oxygen species formation in human PC3 cells at 6 uM after 4 hrs by DCFH-DA staining-based flow cytometric analysis in presence of antioxidant N-acetylcysteine; type: functional, cell-based
Outline: (§3)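 PC3 cells exposed to 6 μM compound for 4 h, with optional 5 mM NAC added 1 h beforehand. Loaded with 10 μM DCFH-DA at 37 °C for 30 min, washed, resuspended in PBS and read at once by flow cytometry. ROS expressed as ratio relative to control; Student's t test.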

PC-3 [11] = experiment: Reduction in glutathione level in human PC3 cells at 6 uM preincubated for 4 hrs followed by fluorescence probe addition by 3-azido-7-(diethylamino)-2H-chromen-2-one fluorescence probe-based confocal microscopic analysis; type: functional, cell-based; details: TDE = time-dependent effect; outline: as §2
PC-3 [12] = experiment: Reduction in glutathione level in human PC3 cells preincubated for 4 hrs followed by fluorescence probe addition measured after 1 hr by 3-azido-7-(diethylamino)-2H-chromen-2-one fluorescence probe-based confocal microscopic analysis; type: functional, cell-based; outline: as §2
PC-3 [13] = experiment: Cytotoxicity against human PC3 cells assessed as decrease in cell viability at 6 uM after 24 hrs by MTT assay in presence of antioxidant N-acetylcysteine; type: functional, cell-based
Outline: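 PC3 cells pretreated with 5 mM NAC for 1 h, then given 6 μM compound with or without the antioxidant for 24 h. Viability read by MTT (formazan in DMSO, absorbance at 570 nm). Mean ± SD.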

PC-3 [14] = experiment: Induction of reactive oxygen species formation in human PC3 cells at 6 uM by DCFH-DA staining-based flow cytometric analysis; type: functional, cell-based; details: TDE = time-dependent effect; outline: as §3
PC-3 [15] = experiment: Reduction in total glutathione level in human PC3 cells at 6 uM by DNTB-based assay; type: functional, cell-based; details: TDE = time-dependent effect
Outline: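 PC3 cells exposed to 6 μM compound for the indicated times, lysed by freeze–thaw in protein removal agent and supernatant collected. Total glutathione read with DTNB at 412 nm; GSSG read after masking GSH with 2-vinylpyridine; GSH taken as the difference. Expressed relative to control.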

[16] = Drug uptake in lysosome of human PC3 cells at 8 uM preincubated for 4 hrs followed by fluorescence probe addition measured after 1 hr by 3-azido-7-(diethylamino)-2H-chromen-2-one fluorescence probe-based confocal microscopic analysis; type: ADME, cell-based; details: pc-3, 1 h; outline: as §2
PC-3 [17] = experiment: Induction of apoptosis in human PC3 cells assessed as cathepsin B release from lysosome to cytosol at 8 uM measured over 48 hrs by Western blot analysis; type: functional, cell-based
Outline: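 PC3 cells treated with 8 μM compound for the indicated times, lysed in RIPA buffer with protease inhibitors, protein quantified by BCA. Run on 12% SDS-PAGE, transferred to nitrocellulose, blocked in 5% milk/TBST. Probed overnight at 4 °C for cathepsin B with GAPDH loading control; ECL detection.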

[18] = Selectivity index, ratio of IC50 for human RWPE1 cells to IC50 for human PC3 cells; type: functional
PC-3 [19] = experiment: Induction of apoptosis in human PC3 cells assessed as appearance of swelled/fused lysosomes at 8 uM after 2 hrs by LysoTracker Red and Hoechst 33342 staining-based confocal microscopic analysis; type: functional, cell-based
Outline: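 PC3 cells given 8 μM compound for 2 h, then stained 30 min at 37 °C with 100 ng/mL LysoTracker Red and 10 μg/mL Hoechst 33342. Washed in PBS and imaged by confocal microscopy to assess lysosome swelling or fusion.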

Structure (SMILES) | IC50 (MDA-MB-231) [µM] | IC50 (LNCaP) [µM] | IC50 (NCI-H1299) [µM] | IC50 [1] [µM] | IC50 [2] [µM] | IC50 [3] [µM] | IC50 [4] [µM] | IC50 (LoVo) [µM] | IC50 (K562) [µM] | IC50 [6] [µM] | IC50 [7] [µM] | IC50 [8] [µM] | IC50 (DU-145) [µM] | IC50 [9] [µM] | other results
C=C1C(=O)[C@H]2C[C@]1(O)CC1=C2[C@]2(C)CCCC(C)(C)[C@H]2CC1 | 3.4 | 2.8 | 2.6 | 2.4 | 2.3 | 2.2 | 2.9 | 2.3 | 2.2 | 6.3 | 2.7 | 1.9 | 3.2 | 1.6 | Activity (PC-3 [5]): Active
C=C1C(=O)[C@@]23CC[C@H]4[C@@](C)(CCC[C@@]4(C)C(=O)OC)[C@@H]2CC[C@]1(O)C3 | 5.2 |  | 9.2 |  |  | 6.1 |  |  | 2.9 | 7 |  | 1.5 | 10.8 |  | Activity (PC-3 [10]): inactive; Activity (PC-3 [11]): tde; Activity (PC-3 [12]): Dose-dependent effect; Activity (PC-3 [13]): inactive; Activity (PC-3 [14]): tde; Activity (PC-3 [15]): tde
C=C1C(=O)[C@@]23CC[C@H]4[C@@](C)(CCC[C@@]4(C)C(=O)OCCN4CCN(C)CC4)[C@@H]2CC[C@]1(O)C3 | 27.5 |  | 10.9 |  |  | 8.2 |  |  | 4.1 | 29.3 |  | 3 | 14.9 |  | Drug uptake [16]: Active; Activity (PC-3 [17]): Active; Ratio IC50 [18]: 3.6; Activity (PC-3 [19]): Active
C[C@H]1C(=O)[C@@]23CC[C@@H]4C(C)(C)[C@H](O)CC[C@@]4(C)[C@@H]2[C@@H](O)C[C@@H]1C3 | > 50 | > 50 | > 50 | > 50 | > 50 | > 50 | > 50 | > 50 | > 50 | > 50 | > 50 | > 50 | > 50 | > 50 | 
CC1=C[C@]23C[C@H]1CC[C@H]2[C@@]1(C)[C@H](C[C@H]3O)C(C)(C)CC[C@@H]1O | > 50 | > 50 | > 50 | > 50 | > 50 | > 50 | > 50 | > 50 | > 50 | > 50 | > 50 | > 50 | > 50 | > 50 | 
C=C1C[C@]23C[C@H]1CC[C@H]2[C@@]1(C)[C@H](C[C@H]3OC(C)=O)C(C)(C)CC[C@@H]1O | > 50 | > 50 | > 50 | > 50 | > 50 | > 50 | > 50 | > 50 | > 50 | > 50 | > 50 | > 50 | > 50 | > 50 | 
C=C1C(=O)[C@H]2C[C@]1(O)CC1=C2[C@]2(C)CCC[C@](C)(CO)[C@H]2CC1 | 10.4 |  |  |  |  | 8.2 |  |  |  | 18.6 |  |  | 9.4 |  | Activity (PC-3 [5]): Active
C=C1C(=O)[C@@]23CC[C@H]4[C@@](C)(CCC[C@@]4(C)C(=O)O)[C@@H]2CC[C@]1(O)C3 | 37.2 |  | 32.8 |  |  | 30.1 |  |  | 9.9 | 27 |  | 7.9 | 48.5 |  | Activity (PC-3 [5]): Active
C[C@@H]1C(=O)[C@@]23CC[C@@H]4C(C)(C)[C@H](O)CC[C@@]4(C)[C@@H]2[C@@H](O)C[C@@H]1C3 | > 50 | > 50 | > 50 | > 50 | > 50 | > 50 | > 50 | > 50 | > 50 | > 50 | > 50 | > 50 | > 50 | > 50 | 
C=C1[C@@H]2C[C@H](O)[C@H]3[C@]4(C)CCCC(C)(C)[C@H]4CC[C@]3(C2)[C@@H]1O | > 50 | > 50 | > 50 | > 50 | > 50 | > 50 | > 50 | > 50 | > 50 | > 50 | > 50 | > 50 | > 50 | > 50 | 
C[C@@H]1C(=O)[C@@]23CC[C@@H]4[C@@](C)(CO)CCC[C@@]4(C)C2=CC[C@]1(O)C3 | > 50 | > 50 | > 50 | > 50 | > 50 | > 50 | > 50 | > 50 | > 50 | > 50 | > 50 | > 50 | > 50 | > 50 | 
C=C1[C@@H]2C[C@@H](O)[C@H]3[C@]4(C)CCCC(C)(C)[C@H]4CC[C@]3(C2)[C@@H]1O | > 50 | > 50 | > 50 | > 50 | > 50 | > 50 | > 50 | > 50 | > 50 | > 50 | > 50 | > 50 | > 50 | > 50 | 
